Read-outs that look alike come from different tables or passages of the source.
Assays:
[1] = cited from earlier work
[2] = test system: carotid artery thrombus (fibrin); test: MR imaging of carotid artery thrombosis in a rat model, 1.5T; format: in vivo
In short: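 In a rat carotid artery thrombosis model, 3D T1-weighted gradient-echo MRI with arterial inflow suppression was run at 1.5T. Scans were taken before and immediately after injection of 10 μmol/kg probe (40 μmol/kg metal) and repeated over 1 h; N=4 per probe. Thrombus-to-muscle and contralateral vessel-to-muscle CNR were followed over time. Thrombosis was confirmed by H&E histology. Error bars are SEM.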

[3] = in vivo; settings: rat
[4] = Variable temperature 17O NMR: hydration state and water exchange; format: physicochemical; settings: for ΔH^≠: water exchange; for kex^310: water exchange rate at 310 K
In short: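 Transverse relaxivity of H217O was measured with the Mn complex present across a range of temperatures. The data were fitted to derive water exchange parameters, including kex at 310 K and ΔH, and the Mn-17O hyperfine coupling constant.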

[5] = rat, in vivo
[6] = T1 relaxivity; format: physicochemical; settings: for Relaxivity r1 in pH 7.4 buffer: pH 7.4 Tris buffer
[7] = Biodistribution in rats by ICP-MS; settings: rat, in vivo
[8] = Mn blood pharmacokinetics and plasma speciation in rats; settings: rat, HPLC-ICP-MS
[9] = Mn2+ thermodynamic stability constants by pH-potentiometry; format: physicochemical
In short: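 The ligand was titrated by pH-potentiometry in the presence of 1 equiv MnCl2 at 25 °C and I = 0.15 M NaCl. KML = [ML]/([M][L]) and KHML = [HML]/([ML][H]). Effective formation constants were derived at pH 7.4. pMn is -log[free Mn] when [M] = [L] = 10 μM.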

[10] = format: physicochemical; settings: 1 mM complex, 25 mM Zn2+, 50 mM pH 6.0 MES buffer, 37 °C, 1.4T
[11] = Dynamic MRI clearance kinetics in mice; format: in vivo, balb/C mouse; settings: 60 μmol/kg i.v., monoexponential fit of nSNR vs time
[12] = Mn tissue content by ICP-MS 24h after injection in mice; format: in vivo, mouse
In short: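 Mice (N=4) received test compound i.v. at 60 μmol/kg. Tissue Mn was measured by ICP-MS at 24 h and compared with endogenous Mn in naive mice (N=4). Results were expressed as nmol/g and as %ID/g. Elevation above baseline was tested at P<0.05.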

[13] = Protein bound fraction by ultra-filtration; format: in vitro ADME, bovine; settings: 150-300 μM solution
[14] = target: bovine serum albumin (BSA) (Bos taurus, UniProt P02769); test: Protein bound fraction by ultra-filtration; format: in vitro ADME; settings: 150-300 μM solution
[15] = format: physicochemical; settings: from Kcomp determined using CDTA challenge
In short: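 The conditional stability constant at pH 7.4 came from direct competition of the Mn complex with CDTA, with species monitored by LC-MS. The effective constant was derived from the competition constant Kcomp. pMn was calculated as -log[free Mn] with [M] = [L] = 10 μM.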

[16] = rat, plateau by 35 minutes post injection

Sequence of bovine serum albumin (BSA) (P02769 25-607): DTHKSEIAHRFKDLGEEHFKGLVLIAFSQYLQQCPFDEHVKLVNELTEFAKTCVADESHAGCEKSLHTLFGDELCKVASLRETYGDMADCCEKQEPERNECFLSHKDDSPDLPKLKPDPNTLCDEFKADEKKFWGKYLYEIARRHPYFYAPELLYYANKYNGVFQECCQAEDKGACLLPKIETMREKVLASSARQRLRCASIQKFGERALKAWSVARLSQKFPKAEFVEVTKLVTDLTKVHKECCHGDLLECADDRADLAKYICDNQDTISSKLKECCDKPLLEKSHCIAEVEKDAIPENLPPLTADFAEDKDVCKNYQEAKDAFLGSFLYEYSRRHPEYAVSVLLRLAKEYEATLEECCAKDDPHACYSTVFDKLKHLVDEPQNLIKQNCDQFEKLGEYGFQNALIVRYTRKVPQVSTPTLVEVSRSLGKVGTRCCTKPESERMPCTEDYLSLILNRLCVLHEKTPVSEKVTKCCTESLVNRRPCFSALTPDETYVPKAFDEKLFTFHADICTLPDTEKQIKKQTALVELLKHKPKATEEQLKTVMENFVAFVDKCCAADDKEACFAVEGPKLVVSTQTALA

## O=C([O-])CN1CCN(CC(=O)[O-])CCN(CC(=O)[O-])CCN(CC(=O)[O-])CC1.[Gd+3] [Gd-DOTA]
[1]
  Relaxivity in plasma: 3.6 mM⁻¹ s⁻¹

## CC[C@H](C)[C@H](NC(=O)[C@H](Cc1ccc(O)cc1)NC(=O)[C@@H]1CSSC[C@H](NC(=O)[C@@H](CCC(=O)O)NC(=O)[C@H](Cc2ccc(O)cc2)NC(=O)[C@H](CNC(=O)c2ccc(CN(CC(=O)O)C3CCCCC3N(CC(=O)O)CC(=O)O)nc2)NC(=O)c2ccc(CN(CC(=O)O)C3CCCCC3N(CC(=O)O)CC(=O)O)nc2)C(=O)N2C[C@H](O)C[C@H]2C(=O)N[C@@H](Cc2ccc(O)c(Cl)c2)C(=O)NCC(=O)N[C@@H](CC(C)C)C(=O)N1)C(=O)N[C@@H](CCC(N)=O)C(=O)NCc1ccc(CNC(=O)[C@H](CNC(=O)c2ccc(CN(CC(=O)O)C3CCCCC3N(CC(=O)O)CC(=O)O)nc2)NC(=O)c2ccc(CN(CC(=O)O)C3CCCCC3N(CC(=O)O)CC(=O)O)nc2)cc1 (stereo partly shown) [Mn-FBP]
[2]; rat model of arterial thrombosis
  Thrombus enhancement compared with EP-2104R: equivalent thrombus enhancement
[2]; rat, 10 μmol/kg probe
  Increase of thrombus-to-muscle CNR post injection: more than 5 fold
[2]; [16]
  Peak CNR vs. muscle, contralateral vessel: 5.6±1.5
  Peak CNR vs. muscle, thrombus: 32.9±4.0
[3]
  half-life: 23.5 ± 13.4 min
[4]
  Hydration state (q): 1
  Mn-17O hyperfine coupling constant AO/ħ: 2.82±0.040 ×10^7 rad/s
  ΔH^≠: 9.49 kcal/mol
  kex^310: 1.1±0.04 ×10^8 s^-1
[4]; 37 °C
  Water exchange rate kex: 1.1e+08 s⁻¹
[5]
  Total Mn blood clearance t1/2: 22.6 ± 6.8 min
[6]
  Molecular relaxivity relative to per Mn values: 4 fold
[6]; 1.4 T, 37 °C
  Relaxivity in human fibrinogen solution compared with buffer: unchanged
[6]; 1.4 T, 37 °C, per Mn
  Relaxivity r1 in 4.5% w/v BSA solution: 11.4 mM⁻¹ s⁻¹
  Relaxivity r1 in bovine blood plasma: 10.7 mM⁻¹ s⁻¹
  Relaxivity r1 in pH 7.4 buffer: 8.5 mM^-1s^-1
[6]; fibrinogen converted to fibrin gel, 1.4 T, 37 °C, per Mn
  Relaxivity r1 in human fibrin gel: 13.5 mM⁻¹ s⁻¹
[6]; human fibrin gel vs buffer
  Increase in relaxivity in the presence of fibrin: 60%
[6]; pH 7.4 buffer
  Per Mn relaxivity relative to [Mn(PyC3A)(H2O)]^-: 4 fold
[7]
  Eliminated after 24 hr: > 99%
  Mn in muscle at 24h: 0.02±0.02% of the injected dose per gram tissue
[8]
  Mn dechelation in blood plasma (Mn speciation): no evidence of Mn dechelation

## O=C(O)CN(CC(=O)O)C1CCCCC1N(CC(=O)O)Cc1ccccn1 (stereo not drawn) [PyC3A, N-picolyl-N,N′,N′-trans-1,2-cyclohexylenediaminetriacetate]
[9]; 1 mM each Mn2+ and PyC3A, 0.15M NaCl, 25 °C
  pH by which complexation is complete: 4.5

## O=C([O-])CN(CCN(CC(=O)[O-])CC(=O)[O-])CCN(CC(=O)[O-])CC(=O)[O-].[Gd+3] [[Gd(DTPA)(H2O)]^2-]
[1]
  Relaxivity in plasma: 4.1 mM⁻¹ s⁻¹
[10]
  Pseudo-first order rate constant of transmetallation: 1.41±0.31 × 10^-2 s^-1

## O.O=C([O-])CN(CC(=O)[O-])C1CCCCC1N(CC(=O)[O-])CC(=O)[O-].[Mn+2] (stereo not shown) [[Mn(CDTA)(H2O)]^2-]
[10]
  Pseudo-first order rate constant of transmetallation: 1.10±0.01 × 10^-3 s^-1

## O.O=C([O-])CN(CC(=O)[O-])C1CCCCC1N(CC(=O)[O-])Cc1ccccn1.[Mn+2] (stereo not shown) [[Mn(PyC3A)(H2O)]^-]
[11]
  Blood clearance t1/2: 7.8 ± 3.0 min
[12]
  Elimination by 24h: > 99%
  Injected dose remaining in the body at 24 hours: less than 1%
[12]; 60 μmol/kg i.v., ICP-MS
  Mn levels in all other tissues at 24h vs naïve mice: not elevated above endogenous basal levels
  Mn remaining in liver and kidneys at 24h: < 0.05 %ID/g
[13]
  Fraction protein bound in plasma: 1-5%
[4]
  Hydration state (q): 1
  Mn-17O hyperfine coupling constant AO/ħ: 2.87±0.080 ×10^7 rad/s
  ΔH^≠: 8.89 kcal/mol
  kex^310: 1.0±0.02 ×10^8 s^-1
[14]
  Fraction protein bound in 4.5% w/v BSA solution: 1-5%
[6]; 1.4 T, 37 °C, per Mn
  Relaxivity r1 in 4.5% w/v BSA solution: 3.4 mM⁻¹ s⁻¹
  Relaxivity r1 in bovine blood plasma: 3.8 mM⁻¹ s⁻¹
  Relaxivity r1 in pH 7.4 buffer: 2.1 mM^-1s^-1
[10]
  Pseudo-first order rate constant of transmetallation: 6.76±0.03 × 10^-4 s^-1
[15]
  logKpH 7.4 (effective formation constant at pH 7.4): 11.40
[9]; Mn(II) complex, pH-potentiometry, 25 °C, I = 0.15 M NaCl
  logKML: 14.14
[9]; from potentiometric titration, 25 °C, 0.15 M NaCl
  logKpH 7.4 (effective formation constant at pH 7.4): 11.34
[9]; pH 7.4
  Stability relative to [Mn(DPDP)]^3- at pH 7.4: > 10^5 times

From PMC4764508 (Journal of the American Chemical Society, 2015)
